Results reported in BindingDB's records for doi:10.1016/j.bmc.2016.07.028 (Jagiellonian University Medical College, 2016).
Values belong to the compound of their own block, whether it stands above or below them.

What was measured:
Adenosine receptor A2a [1] = biological target: T1, Adenosine receptor A2a (Homo sapiens, UniProt P29274); experiment: Antagonist activity at human adenosine receptor A2a expressed in CHO cell membranes assessed as inhibition of NECA-induced cAMP accumulation measured as NECA EC50 at 5 uM incubated for 15 mins in presence of [3H]cAMP by liquid scintillation counting (Rvb = 68 nM)
In short: (§1)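 Stably transfected CHO cells (human A2A or A2B) grown in DMEM-F12 with 10% FCS at 37 °C, 5% CO2. The cells were seeded at 200,000/well, washed after 24 h and held 2 h in HBSS (pH 7.3) with 1 U/ml adenosine deaminase. Ro20-1724 was added to 40 µM final for 15 min, then NECA dilutions ± one fixed test concentration in 2.5% DMSO, in duplicate.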

Adenosine receptor A2b = biological target: T2, Adenosine receptor A2b (Homo sapiens, UniProt P29275); experiment: Antagonist activity at human adenosine receptor A2b expressed in CHO cell membranes assessed as inhibition of NECA-induced cAMP accumulation measured as NECA EC50 at 2 uM incubated for 15 mins in presence of [3H]cAMP by liquid scintillation counting (Rvb = 73 nM); in short: as §1
T2 sequence (P29275 whole entry): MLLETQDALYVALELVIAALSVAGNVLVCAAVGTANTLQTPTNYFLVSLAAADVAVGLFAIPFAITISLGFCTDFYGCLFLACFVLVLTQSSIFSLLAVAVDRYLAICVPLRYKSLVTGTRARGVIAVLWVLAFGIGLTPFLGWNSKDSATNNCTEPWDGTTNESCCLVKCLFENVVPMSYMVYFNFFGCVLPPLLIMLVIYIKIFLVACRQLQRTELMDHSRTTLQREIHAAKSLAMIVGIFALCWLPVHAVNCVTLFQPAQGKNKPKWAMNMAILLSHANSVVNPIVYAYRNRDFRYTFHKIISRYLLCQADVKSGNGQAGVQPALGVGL

Adenosine receptor A2a [2] = biological target: T1, Adenosine receptor A2a; experiment: Antagonist activity at human adenosine receptor A2a expressed in CHO cell membranes assessed as inhibition of NECA-induced cAMP accumulation measured as NECA EC50 at 7 uM incubated for 15 mins in presence of [3H]cAMP by liquid scintillation counting (Rvb = 77 nM)

T1 sequence (P29274 whole entry): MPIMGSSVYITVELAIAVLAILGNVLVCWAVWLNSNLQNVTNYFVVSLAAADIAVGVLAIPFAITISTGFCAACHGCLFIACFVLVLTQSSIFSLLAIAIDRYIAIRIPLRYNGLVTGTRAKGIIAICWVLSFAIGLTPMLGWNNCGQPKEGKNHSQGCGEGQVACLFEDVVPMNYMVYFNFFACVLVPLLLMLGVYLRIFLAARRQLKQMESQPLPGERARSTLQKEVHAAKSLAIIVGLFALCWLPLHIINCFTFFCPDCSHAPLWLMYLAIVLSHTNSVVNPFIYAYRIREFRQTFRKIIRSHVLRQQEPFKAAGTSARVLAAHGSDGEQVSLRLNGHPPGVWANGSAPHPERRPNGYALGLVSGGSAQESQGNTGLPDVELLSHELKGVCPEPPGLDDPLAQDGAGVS

EC50 (Adenosine receptor A2a [1]): 460 nM
SMILES: CCN(CC)CCOc1ccc(CCN2CCCn3c2nc2c3c(=O)n(C)c(=O)n2C)cc1

EC50 (Adenosine receptor A2b): 335 nM
SMILES: CCCCn1c(=O)c2c(nc3n2CCCN3CCc2ccc(OCCN(CC)CC)cc2)n(CCCC)c1=O

EC50 (Adenosine receptor A2a [2]): 302 nM
SMILES: Cn1c(=O)c2c(nc3n2CCCN3CCc2ccc(O)cc2)n(C)c1=O [9-(4-hydroxyphenethyl)-1,3-dimethyl-6,7,8,9-tetrahydropyrimido[1,2-a]purine-2,4(1H,3H)-dione]
